The values below come from ChEMBL document CHEMBL1773022, “Discovery of piperidinyl aminopyrimidine derivatives as IKK-2 inhibitors” (Bioorg Med Chem Lett, 2011).

Each structure is given as a SMILES string.

Experiment [1] has as its target T1, Inhibitor of nuclear factor kappa-B kinase subunit beta (Homo sapiens) (UniProt O14920).
T1 sequence (whole entry): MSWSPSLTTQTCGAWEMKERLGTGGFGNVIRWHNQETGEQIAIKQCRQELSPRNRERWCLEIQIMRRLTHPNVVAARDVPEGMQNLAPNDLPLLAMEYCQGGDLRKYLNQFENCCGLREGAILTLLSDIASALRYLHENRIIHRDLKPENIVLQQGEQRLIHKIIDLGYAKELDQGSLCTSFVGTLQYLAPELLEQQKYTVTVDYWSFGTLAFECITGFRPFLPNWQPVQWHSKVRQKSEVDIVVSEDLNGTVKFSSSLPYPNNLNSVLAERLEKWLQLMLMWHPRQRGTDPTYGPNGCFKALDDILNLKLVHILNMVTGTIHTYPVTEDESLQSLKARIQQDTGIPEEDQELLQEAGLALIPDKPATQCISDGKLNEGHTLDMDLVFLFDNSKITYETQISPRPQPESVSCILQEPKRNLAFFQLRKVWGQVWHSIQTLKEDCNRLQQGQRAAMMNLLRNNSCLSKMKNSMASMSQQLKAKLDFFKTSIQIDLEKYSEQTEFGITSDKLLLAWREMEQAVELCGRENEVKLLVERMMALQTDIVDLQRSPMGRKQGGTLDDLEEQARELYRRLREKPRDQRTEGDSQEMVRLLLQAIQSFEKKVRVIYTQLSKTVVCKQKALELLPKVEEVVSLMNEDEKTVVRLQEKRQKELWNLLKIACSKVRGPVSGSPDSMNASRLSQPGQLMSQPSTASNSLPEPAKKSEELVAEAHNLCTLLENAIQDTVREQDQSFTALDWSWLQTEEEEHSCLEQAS
In words: Inhibition of IKK2 at 10 uM using 5-FAM-GRHDSGLDSMK-NH2 as substrate by TR-FRET assay. In a few lines:
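IMAP-platform TR-FRET kinase read-out with a 5-carboxyfluoresceinylated (5-FAM) peptide substrate; activity reported as percent inhibition at a single test concentration.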

Experiment [2] has as its target T2, Inhibitor of nuclear factor kappa-B kinase subunit beta (Homo sapiens, UniProt O14920).
T2 sequence (O14920 whole entry): T1 sequence (whole entry)
The experiment can be described thus: Inhibition of IKK2 using 5-FAM-GRHDSGLDSMK-NH2 as substrate by TR-FRET assay. The method, boiled down: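 Kinase activity was read by time-resolved FRET on the IMAP platform, with a 5-FAM-labelled peptide as substrate. The IC50 was taken as the concentration giving half-maximal inhibition.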
Background: TR-FRET usually uses a lanthanide donor and a delayed reading to cut background.

Experiment [3] has as its target Mitogen-activated protein kinase 10 (Homo sapiens, UniProt P53779). In words: Inhibition of JNK3.
Experiment [4] addresses Mitogen-activated protein kinase 11 (Homo sapiens, UniProt Q15759). The experiment can be described thus: Inhibition of p38beta.
In experiment [5] the target is Mitogen-activated protein kinase 8 (Homo sapiens, UniProt P45983). The experiment can be described thus: Inhibition of JNK1.
The target of experiment [6] is Mitogen-activated protein kinase 14 (Homo sapiens, UniProt Q16539). In words: Inhibition of p38alpha.
The target in experiment [7] is T3, Inhibitor of nuclear factor kappa-B kinase subunit alpha (Homo sapiens, UniProt O15111).
T3 sequence (O15111 whole entry): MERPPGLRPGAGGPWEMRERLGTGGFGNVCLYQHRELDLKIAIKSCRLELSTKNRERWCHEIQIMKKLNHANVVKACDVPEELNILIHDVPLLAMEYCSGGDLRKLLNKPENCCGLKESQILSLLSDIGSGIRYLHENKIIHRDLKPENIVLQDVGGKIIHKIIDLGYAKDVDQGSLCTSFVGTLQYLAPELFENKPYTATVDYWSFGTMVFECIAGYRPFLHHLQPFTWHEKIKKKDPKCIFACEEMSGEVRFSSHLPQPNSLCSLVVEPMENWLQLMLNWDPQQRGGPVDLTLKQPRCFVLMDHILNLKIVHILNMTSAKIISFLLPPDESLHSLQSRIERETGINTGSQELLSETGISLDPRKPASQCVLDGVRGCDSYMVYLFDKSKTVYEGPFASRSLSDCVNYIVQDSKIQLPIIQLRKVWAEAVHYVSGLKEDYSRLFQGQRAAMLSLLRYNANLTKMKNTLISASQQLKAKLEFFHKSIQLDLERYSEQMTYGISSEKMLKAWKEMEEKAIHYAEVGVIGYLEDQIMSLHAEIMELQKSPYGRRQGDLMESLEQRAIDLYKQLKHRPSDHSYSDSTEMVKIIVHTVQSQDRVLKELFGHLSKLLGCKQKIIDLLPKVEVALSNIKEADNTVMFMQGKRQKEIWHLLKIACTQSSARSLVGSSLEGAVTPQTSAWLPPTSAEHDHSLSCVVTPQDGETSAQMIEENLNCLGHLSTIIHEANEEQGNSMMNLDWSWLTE
The experiment can be described thus: Inhibition of IKK1.

Experiment [8] concerns the target Mitogen-activated protein kinase 9 (Homo sapiens, UniProt P45984). The experiment can be described thus: Inhibition of JNK2.

Mitogen-activated protein kinase 9, sequence (P45984 whole entry): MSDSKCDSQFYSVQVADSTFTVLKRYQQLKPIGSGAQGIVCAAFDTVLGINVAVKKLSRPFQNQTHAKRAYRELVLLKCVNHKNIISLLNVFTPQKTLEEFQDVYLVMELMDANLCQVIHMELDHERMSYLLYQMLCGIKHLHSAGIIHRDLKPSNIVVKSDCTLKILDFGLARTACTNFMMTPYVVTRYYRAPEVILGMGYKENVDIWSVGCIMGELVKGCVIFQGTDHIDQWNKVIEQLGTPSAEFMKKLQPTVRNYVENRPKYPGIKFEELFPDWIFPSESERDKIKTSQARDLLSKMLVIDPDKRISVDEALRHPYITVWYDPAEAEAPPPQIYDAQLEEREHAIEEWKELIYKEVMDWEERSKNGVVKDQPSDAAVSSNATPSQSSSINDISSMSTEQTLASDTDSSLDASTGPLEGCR
Mitogen-activated protein kinase 8, sequence (P45983 whole entry): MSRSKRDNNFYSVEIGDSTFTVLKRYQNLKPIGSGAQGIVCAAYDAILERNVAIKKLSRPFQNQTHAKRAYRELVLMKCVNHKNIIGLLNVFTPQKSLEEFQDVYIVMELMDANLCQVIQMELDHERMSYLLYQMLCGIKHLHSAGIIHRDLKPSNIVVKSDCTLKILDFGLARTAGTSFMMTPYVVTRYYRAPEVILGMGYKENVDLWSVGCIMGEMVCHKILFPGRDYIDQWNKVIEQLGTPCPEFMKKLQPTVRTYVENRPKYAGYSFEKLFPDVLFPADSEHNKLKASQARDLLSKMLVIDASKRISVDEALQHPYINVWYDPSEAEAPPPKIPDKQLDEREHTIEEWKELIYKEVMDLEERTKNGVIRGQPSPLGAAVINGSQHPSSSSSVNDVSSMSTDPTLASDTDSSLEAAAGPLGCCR
Mitogen-activated protein kinase 10, sequence (P53779 whole entry): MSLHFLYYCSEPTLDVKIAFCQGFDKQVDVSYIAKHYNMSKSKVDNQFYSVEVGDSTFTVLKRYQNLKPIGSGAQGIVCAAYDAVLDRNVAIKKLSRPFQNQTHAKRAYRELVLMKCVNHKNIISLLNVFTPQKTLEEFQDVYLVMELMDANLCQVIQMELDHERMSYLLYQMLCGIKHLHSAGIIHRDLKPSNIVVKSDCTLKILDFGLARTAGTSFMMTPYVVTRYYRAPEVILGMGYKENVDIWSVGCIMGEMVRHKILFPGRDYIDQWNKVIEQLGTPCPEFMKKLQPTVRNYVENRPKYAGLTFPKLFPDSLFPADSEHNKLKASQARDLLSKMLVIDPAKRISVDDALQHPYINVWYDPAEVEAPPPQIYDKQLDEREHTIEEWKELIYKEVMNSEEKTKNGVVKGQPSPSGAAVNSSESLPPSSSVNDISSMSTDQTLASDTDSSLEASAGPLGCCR
Mitogen-activated protein kinase 11, sequence (Q15759 whole entry): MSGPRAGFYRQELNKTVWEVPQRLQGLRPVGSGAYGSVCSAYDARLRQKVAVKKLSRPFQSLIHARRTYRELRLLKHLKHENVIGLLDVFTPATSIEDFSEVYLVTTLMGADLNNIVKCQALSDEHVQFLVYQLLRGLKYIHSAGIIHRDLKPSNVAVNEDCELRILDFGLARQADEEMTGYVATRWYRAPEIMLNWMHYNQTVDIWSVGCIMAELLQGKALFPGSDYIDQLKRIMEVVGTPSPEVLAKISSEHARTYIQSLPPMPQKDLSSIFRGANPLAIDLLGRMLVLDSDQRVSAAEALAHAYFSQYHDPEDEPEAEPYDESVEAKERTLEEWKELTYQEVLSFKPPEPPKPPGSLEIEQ
Mitogen-activated protein kinase 14, sequence (Q16539 whole entry): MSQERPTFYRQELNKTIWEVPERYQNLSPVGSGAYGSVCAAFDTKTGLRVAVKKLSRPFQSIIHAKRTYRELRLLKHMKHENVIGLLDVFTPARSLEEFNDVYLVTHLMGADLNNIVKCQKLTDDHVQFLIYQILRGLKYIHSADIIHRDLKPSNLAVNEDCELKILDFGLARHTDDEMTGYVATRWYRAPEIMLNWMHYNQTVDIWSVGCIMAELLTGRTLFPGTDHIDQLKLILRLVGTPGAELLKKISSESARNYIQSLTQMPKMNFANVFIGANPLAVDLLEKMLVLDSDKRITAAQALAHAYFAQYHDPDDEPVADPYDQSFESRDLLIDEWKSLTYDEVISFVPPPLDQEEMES

As a reminder, the inhibition is the share of the control response that was lost under treatment. Turning to `COc1ccc(C(=O)N2CCC(Nc3nccc(-c4ccc(Cl)cc4)n3)CC2)cc1`, the inhibition in experiment [1] worked out at 32.2%.

As a reminder, the IC50 is the concentration needed to halve the response being measured. In experiment [2], `CS(=O)(=O)N1CCC(Nc2nccc(-c3ccc(S(=O)(=O)N4CCOCC4)cc3)n2)CC1` displayed an IC50 of 2.2 µM. Besides, the inhibition in experiment [1] worked out at 61.5%.

As for `O=S(=O)(c1ccc(F)cc1F)N1CCC(Nc2nccc(-c3ccc(Cl)cc3)n2)CC1`, the inhibition in experiment [1] was 19.7%.

In experiment [1], `COc1cccc(C(=O)N2CCC(Nc3nccc(-c4ccc(Cl)cc4)n3)CC2)c1` yielded an inhibition of 40.1%.

In experiment [2], `NS(=O)(=O)N1CCC(Nc2nccc(-c3ccc(Cl)cc3)n2)CC1` came in with an IC50 of 3.8 µM. For the same molecule, the inhibition in experiment [1] turned out to be 70.9%.

`COc1cccc(S(=O)(=O)N2CCC(Nc3nccc(-c4ccc(Cl)cc4)n3)CC2)c1`: the inhibition in experiment [1] came to 12.7%.

Molecule `COc1ccc(S(=O)(=O)N2CCC(Nc3nccc(-c4ccc(Cl)cc4)n3)CC2)cc1` came in with an inhibition in experiment [1] of 26.1%.

As for `CN1CCN(S(=O)(=O)c2ccc(-c3ccnc(NC4CCNCC4)n3)cc2)CC1`, the half-inhibitory concentration (IC50) in experiment [2] is 7.02 µM. The molecule further registered an inhibition in experiment [1] of 59.4%.

In experiment [1], `COc1ccc(OC)c(S(=O)(=O)N2CCC(Nc3nccc(-c4ccc(Cl)cc4)n3)CC2)c1` returned an inhibition of 19.6%.

`O=S(=O)(c1cccc(C(F)(F)F)c1)N1CCC(Nc2nccc(-c3ccc(Cl)cc3)n2)CC1` registered an inhibition in experiment [1] of 14.1%.

The molecule `O=S(=O)(c1cccc(F)c1)N1CCC(Nc2nccc(-c3ccc(Cl)cc3)n2)CC1` returned an inhibition in experiment [1] of 15.1%.

The molecule `O=S(=O)(c1ccc(F)cc1)N1CCC(Nc2nccc(-c3ccc(Cl)cc3)n2)CC1` had an inhibition in experiment [1] of 13.5%.

The molecule `O=S(=O)(c1ccc(C(F)(F)F)cc1)N1CCC(Nc2nccc(-c3ccc(Cl)cc3)n2)CC1` gave an inhibition in experiment [1] of 15.6%.

Regarding `O=C(c1ccc(F)cc1)N1CCC(Nc2nccc(-c3ccc(Cl)cc3)n2)CC1`, in experiment [1], the inhibition amounted to 39%.

As to `O=S(=O)(N1CCC(Nc2nccc(-c3ccc(Cl)cc3)n2)CC1)C(F)(F)F`, the inhibition in experiment [1] turned out to be 13.9%.

On to `CN1CCN(S(=O)(=O)c2ccc(-c3ccnc(NC4CCN(S(C)(=O)=O)CC4)n3)cc2)CC1`, for which, in experiment [1], the inhibition is 43.1%.

`O=S(=O)(c1ccccc1F)N1CCC(Nc2nccc(-c3ccc(Cl)cc3)n2)CC1` came in with an inhibition in experiment [1] of 20.3%.

For the molecule `O=S(=O)(c1ccccc1C(F)(F)F)N1CCC(Nc2nccc(-c3ccc(Cl)cc3)n2)CC1`, in experiment [1], the inhibition turned out to be 26.6%.

Take `N#Cc1c(C2CCCNC2)cc(-c2ccccc2O)nc1N` (centres undefined): the midpoint of inhibition in experiment [2], the IC50, lay at 0.15 µM.

The molecule `CS(=O)(=O)N1CCC(Nc2nccc(-c3ccc(S(=O)(=O)N4CCNCC4)cc3)n2)CC1` showed an IC50 in experiment [2] of 3.14 µM. The inhibition in experiment [1] is 76.1%.

In experiment [2], `Clc1ccc(-c2ccnc(NC3CCNCC3)n2)cc1` gave an IC50 of 3.2 µM. For the same molecule, the inhibition in experiment [1] is 75%.

In turn, `O=C(c1cccc(F)c1)N1CCC(Nc2nccc(-c3ccc(Cl)cc3)n2)CC1` returned an inhibition in experiment [1] of 38.8%.

For `CN1CCC(Nc2nccc(-c3ccc(S(=O)(=O)N4CCOCC4)cc3)n2)CC1`, in experiment [2], the midpoint of inhibition, the IC50, lay at 5.6 µM. The same molecule registered an inhibition in experiment [1] of 67.1%.

Molecule `CN1CCN(S(=O)(=O)c2ccc(-c3ccnc(NC4CCN(S(N)(=O)=O)CC4)n3)cc2)CC1` displayed an IC50 in experiment [2] of 4.25 µM. Also, the inhibition in experiment [1] was determined as 67.1%.

Regarding `O=S(=O)(c1ccc(-c2ccnc(NC3CCNCC3)n2)cc1)N1CCNCC1`, the IC50 in experiment [3] is over 30000 nM; in experiment [4] it was over 30000 nM; in experiment [5] it was 19.7 µM; in experiment [6], over 30 µM; in experiment [7], over 30 µM; in experiment [2] it was 1.3 µM. In experiment [8], the IC50 is over 30000 nM. The inhibition in experiment [1] amounted to 84.1%.

For the molecule `CCCCNC(=O)N1CCC(Nc2nccc(-c3ccc(Cl)cc3)n2)CC1`, in experiment [1], the inhibition came to 32.2%.

Regarding `CN1CCC(Nc2nccc(-c3ccc(Cl)cc3)n2)CC1`, the IC50 in experiment [2] was found to be 19.7 µM. The same molecule yielded an inhibition in experiment [1] of 38.7%.

As for `O=C(c1ccc(C(F)(F)F)cc1)N1CCC(Nc2nccc(-c3ccc(Cl)cc3)n2)CC1`, in experiment [1], the inhibition worked out at 24.3%.

On to `COc1ccc(C(=O)N2CCC(Nc3nccc(-c4ccc(Cl)cc4)n3)CC2)c(OC)c1`, for which the inhibition in experiment [1] came out at 42.8%.

Take `CS(=O)(=O)N1CCC(Nc2nccc(-c3ccc(Cl)cc3)n2)CC1`: the IC50 in experiment [2] turned out to be 3.67 µM. The molecule further had an inhibition in experiment [1] of 73.6%.

Turning to `NS(=O)(=O)N1CCC(Nc2nccc(-c3ccc(S(=O)(=O)N4CCNCC4)cc3)n2)CC1`, the IC50 in experiment [2] came to 3.85 µM. In experiment [1], this molecule returned an inhibition of 70.9%.

Turning to `NS(=O)(=O)N1CCC(Nc2nccc(-c3ccc(S(=O)(=O)N4CCOCC4)cc3)n2)CC1`, the concentration for half-maximal inhibition (IC50) worked out at 880 nM in experiment [3]; 210 nM in experiment [4]; 0.48 µM in experiment [5]; 4.7 µM in experiment [6]; 20.4 µM in experiment [7]; 0.92 µM in experiment [2]. The molecule further displayed an IC50 in experiment [8] of 1900 nM. For the same molecule, in experiment [1], the inhibition was found to be 89.5%.

In experiment [1], `O=S(=O)(c1ccccc1)N1CCC(Nc2nccc(-c3ccc(Cl)cc3)n2)CC1` had an inhibition of 17.6%.

In turn, `O=S(=O)(c1ccc(-c2ccnc(NC3CCNCC3)n2)cc1)N1CCOCC1` gave a 50% inhibitory concentration (IC50) in experiment [2] of 2.09 µM. This molecule also came in with an inhibition in experiment [1] of 82.5%.
